What was measured:
HL-60 = test: Antiproliferative activity against human HL60 cells after 72 hrs by Celltiter-Glo assay; type: functional; details: HL-60, 72 h
Summary of the method: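 Cells seeded at 3000/well in 96-well plates, exposed to serially diluted compound for 72 h at 37 °C, 5% CO2. Viability read by CellTiter-Glo luminescence and normalized to DMSO control. GI50 derived from curve fit, mean of three independent measurements. Culture media: DMEM/10% FBS for adherent lines; IMDM for MV4-11 and MEC-1/2; RPMI 1640 for suspension lines and CHL.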

[1] = biological target: Serine/threonine-protein kinase TBK1 (Homo sapiens) (UniProt Q9UHD2); test: Binding affinity to wild-type human full length TBK1 (M1 to L729 residues) expressed in mammalian expression system assessed as remaining unbound target protein level at 1000 nM by Kinomescan method relative to control
Summary of the method: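 KINOMEscan competition binding profile across a panel of 468 kinases and mutants, with the inhibitor tested at a single concentration of 1 μM. Binding is reported as percent of control, meaning signal relative to a DMSO control.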

Chain of Serine/threonine-protein kinase TBK1 (Homo sapiens) (Q9UHD2 whole entry, the tested form may be a part): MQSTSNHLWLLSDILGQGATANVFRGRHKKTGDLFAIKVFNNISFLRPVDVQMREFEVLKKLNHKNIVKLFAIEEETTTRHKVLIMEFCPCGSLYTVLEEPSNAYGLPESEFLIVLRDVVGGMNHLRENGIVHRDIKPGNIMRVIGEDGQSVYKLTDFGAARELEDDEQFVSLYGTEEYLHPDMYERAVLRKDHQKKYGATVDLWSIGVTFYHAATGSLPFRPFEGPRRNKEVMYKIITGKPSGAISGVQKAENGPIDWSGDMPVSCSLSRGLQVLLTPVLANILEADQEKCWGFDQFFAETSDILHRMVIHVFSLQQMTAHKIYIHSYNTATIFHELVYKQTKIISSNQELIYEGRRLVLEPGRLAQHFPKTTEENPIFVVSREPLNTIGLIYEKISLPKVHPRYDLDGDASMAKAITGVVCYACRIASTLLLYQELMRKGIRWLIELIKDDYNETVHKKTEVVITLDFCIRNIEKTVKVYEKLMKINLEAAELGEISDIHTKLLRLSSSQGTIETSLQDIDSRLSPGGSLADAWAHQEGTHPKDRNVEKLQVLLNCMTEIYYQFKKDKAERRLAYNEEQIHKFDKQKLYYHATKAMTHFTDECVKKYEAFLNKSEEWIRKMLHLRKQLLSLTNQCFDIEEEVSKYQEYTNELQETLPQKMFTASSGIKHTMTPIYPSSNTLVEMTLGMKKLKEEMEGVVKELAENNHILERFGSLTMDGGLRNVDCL

With `COCCN[C@H]1CC[C@H](Nc2cc(-c3csc(NCC4(C#N)CCOCC4)n3)c(Cl)cn2)CC1` the GI50 (HL-60) was 56 nM and the Activity [1] was 86%.

From ChEMBL document CHEMBL4261600 (Eur J Med Chem, 2018)
